# Assay results taken from ChEMBL document CHEMBL1138344, “Nuclear magnetic resonance fragment-based identification of novel FKBP12 inhibitors” (J Med Chem, 2007).
# Test system: not listed separately
# Assay: Metabolic stability in human liver microsomes
# Assay type: ADME, Microsome
# Method in brief: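 Pooled human liver microsomes with an NADPH-generating system (DETAPAC, NADP+, glucose-6-phosphate, G6P dehydrogenase) in 50 mM potassium phosphate pH 7.4. Started by adding compound from a 5 mM stock (FK506 stock 0.5 mM). Aliquots taken at 0, 10, 25, 40 and 60 min and extracted with dichloromethane/isopropanol 3:1. Half-life determined.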
row,Compound,half-life [min]
1,COC(=O)C1COCCN1C(=O)CSc1ccc(C(C)C)cc1 (configuration not stated),40
2,CC(C)c1ccc(SCC(=O)N2CCOCC2C(=O)O)cc1 (configuration not stated),> 60
3,CC(C)c1ccc(SCC(=O)N2CCOCC2C(=O)OCCCc2cccnc2)cc1 (configuration not stated),40
4,COc1ccc(CCC(=O)N2CCOCC2)cc1,40
5,COC(=O)C1COCCN1C(=O)C(F)(F)Sc1ccc(C(C)C)cc1 (configuration not stated),40
6,COC(=O)[C@@H]1CCCCN1C(=O)C(=O)c1cc(OC)c(OC)c(OC)c1,40
7,CC(C)c1ccc(SCC(=O)N2CCOCC2)cc1,40
8,C=CC[C@@H]1/C=C(\C)C[C@H](C)C[C@H](OC)[C@H]2O[C@@](O)(C(=O)C(=O)N3CCCC[C@H]3C(=O)O[C@H](/C(C)=C/[C@@H]3CC[C@@H](O)[C@H](OC)C3)[C@H](C)[C@@H](O)CC1=O)[C@H](C)C[C@@H]2OC [TACROLIMUS ANHYDROUS],> 60

# Target: not listed separately
# Assay: Inhibition of testosterone 6-hydroxylase
# Parameters: species or system Homo sapiens
# Method in brief: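 Pooled human liver microsomes with an NADPH-generating system (DETAPAC, NADP+, glucose-6-phosphate, G6P dehydrogenase) in 50 mM potassium phosphate pH 7.4. Compound added, then testosterone substrate; 10 min shaking at 37 °C, stopped with cold ethyl acetate. Read-out is 6-hydroxytestosterone formation. IC50 estimated, or determined in detail for some compounds.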
row,Compound,IC50 [nM]
1,CC(C)c1ccc(SCC(=O)N2CCOCC2C(=O)OCCCc2cccnc2)cc1 (configuration not stated),810
2,C=CC[C@@H]1/C=C(\C)C[C@H](C)C[C@H](OC)[C@H]2O[C@@](O)(C(=O)C(=O)N3CCCC[C@H]3C(=O)O[C@H](/C(C)=C/[C@@H]3CC[C@@H](O)[C@H](OC)C3)[C@H](C)[C@@H](O)CC1=O)[C@H](C)C[C@@H]2OC [TACROLIMUS ANHYDROUS],2260

# Target: Peptidyl-prolyl cis-trans isomerase FKBP1A (Homo sapiens, UniProt P62942)
# Sequence (P62942 whole entry): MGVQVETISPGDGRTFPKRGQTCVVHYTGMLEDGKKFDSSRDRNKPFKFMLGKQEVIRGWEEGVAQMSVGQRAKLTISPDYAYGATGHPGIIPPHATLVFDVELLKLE
row,Compound,Kd [µM]
1,Cc1ccc(OCC(=O)N2CCOCC2)cc1C,231
2,CC(C)c1ccc(OCC(=O)N2CCOCC2)cc1,100
3,O=C(COc1ccccc1F)N1CCOCC1,357
4,O=C(COc1ccc(F)cc1)N1CCOCC1,576
5,O=C(CSc1ccc2ccccc2c1)N1CCOCC1,> 1400
6,COc1cc(CNCc2cccs2)ccc1OCC(=O)N1CCOCC1,> 5000
7,CC(C)c1ccc(SCC(=O)N2CCOCC2C(=O)O)cc1 (configuration not stated),426
8,CC(C)c1ccc(SCC(=O)N2CCOCC2C(=O)OCCCc2cccnc2)cc1 (configuration not stated),5.6
9,CC(C)c1ccc(S(=O)(=O)CC(=O)N2CCOCC2C(=O)OCCCc2ccc[n+]([O-])c2)cc1 (configuration not stated),1280
10,CSc1ccccc1NC(=O)Cn1c(-c2cscn2)nc2ccccc21,> 4000
11,Cc1cc(OCC(=O)N2CCOCC2)ccc1NC(=O)OCc1ccccc1,> 1500
12,Cc1ccc(C(C)C)c(OCCNC(=O)c2ccccc2OCC(=O)N2CCOCC2)c1,> 2500
13,O=C(COc1cccc(Cl)c1)N1CCOCC1,755
14,Cc1cc(OCC(=O)N2CCOCC2)cc(C)c1Cl,231
15,Cc1cc(C)c(OCC(=O)N2CCOCC2)c(C)c1,> 1500
16,CC(=O)c1cccc(NS(=O)(=O)N2CCCCC2)c1,552
17,CCc1ccc(OCC(=O)N2CCOCC2)cc1,123
18,O=[N+]([O-])c1ccc(NS(=O)(=O)N2CCCCC2)cc1,167
19,Cc1cc(C)c(C)c(OCC(=O)N2CCOCC2)c1,> 1000
20,c1ccc2c(c1)nc(-c1cscn1)n2Cc1ccc(-c2nnn[nH]2)cc1,> 3000
21,Cc1ccc(NS(=O)(=O)N2CCCCC2)cc1,289
22,CCc1ccccc1OCC(=O)N1CCOCC1,> 1500

row,Compound,Kd [µM]
1,CC(C)NS(=O)(=O)c1ccc(OCC(=O)N2CCOCC2)cc1,> 1000
2,CCOc1ccc(OCC(=O)N2CCOCC2)cc1,576
3,Cc1ccc(NS(=O)(=O)c2ccc(OCC(=O)N3CCOCC3)cc2)cc1,> 1000
4,O=C(COc1ccc2c(c1)OCO2)N1CCOCC1,576
5,Cc1ccc(OCC(=O)N2CC(C)OC(C)C2)cc1C (configuration not stated),> 5000
6,Cc1cc(C)cc(NS(=O)(=O)N2CCCCC2)c1,> 1860
7,CC(C)c1ccccc1OCC(=O)N1CCOCC1,> 2500
8,CCOc1ccc(NS(=O)(=O)N2CCCCC2)cc1,> 1230
9,Cc1cc(OCC(=O)N2CC(C)OC(C)C2)cc(C)c1Cl (configuration not stated),> 5000
10,Cc1ccc(Cl)cc1NS(=O)(=O)N1CCCCC1,> 3700
11,O=S(=O)(Nc1ccc2c(c1)oc1ccccc12)N1CCCCC1,> 3700
12,Nc1cccc(OCC(=O)N2CCOCC2)c1,> 5000
13,Cc1cc(S(=O)(=O)N2CCCC2)ccc1OCC(=O)N1CCOCC1,576
14,COC(=O)C1COCCN1C(=O)CS(=O)(=O)c1ccc(C(C)C)cc1 (configuration not stated),505
15,Cc1ccc(SCC(=O)N2CCOCC2)cc1,15
16,Cc1cc(S(=O)(=O)Nc2cccc(C(F)(F)F)c2)ccc1OCC(=O)N1CCOCC1,576
17,COc1cc2c(cc1NS(=O)(=O)N1CCCCC1)oc1ccccc12,> 3700
18,COc1ccc(CCC(=O)N2CCOCC2)cc1,204
19,O=C(CSc1ccccc1)N1CCOCC1,15.3
20,COC(=O)C1COCCN1C(=O)C(F)(F)Sc1ccc(C(C)C)cc1 (configuration not stated),190
21,O=C(O)c1cc(C(F)(F)F)ccc1SCC(=O)N1CCOCC1,453
22,CC(C)c1ccc(SC(F)(F)C(=O)N2CCOCC2)cc1,2.8

row,Compound,Kd [µM]
1,O=C(Cn1c(-c2cscn2)nc2ccccc21)Nc1ccc(Cl)cc1,> 4000
2,Nc1nc(-c2nc3ccccc3[nH]2)cs1,98
3,COc1ccc(OCC(=O)N2CCOCC2)cc1,357
4,O=C(COc1cc(Cl)c(Cl)cc1Cl)N1CCOCC1,450
5,O=C(Nc1ccc(OCC(=O)N2CCOCC2)cc1)c1ccccc1F,> 1500
6,CC1CN(C(=O)CSc2ccccc2)CC(C)O1 (configuration not stated),726
7,Cc1ccc(SCC(=O)N2CC(C)OC(C)C2)cc1 (configuration not stated),> 4000
8,O=C(COc1ccccc1)N1CCOCC1,> 1030
9,Cc1cc(Cl)ccc1OCC(=O)N1CCOCC1,> 1000
10,Cc1nnc(SCC2=NOCC2)n1-c1ccccc1,39
11,Cc1ccc2cccc(SCC(=O)N3CCOCC3)c2n1,> 1400
12,N#Cc1ccccc1Cn1c(-c2cscn2)nc2ccccc21,> 4000
13,Fc1ccc(Cn2c(-c3cscn3)nc3ccccc32)c(Cl)c1,> 4000
14,COC(=O)[C@@H]1CCCCN1C(=O)C(=O)c1cc(OC)c(OC)c(OC)c1,3
15,CCCCNS(=O)(=O)c1ccc(OCC(=O)N2CCOCC2)cc1,755
16,O=C(COc1ccc(S(=O)(=O)NC2CCCC2)cc1)N1CCOCC1,755
17,O=C(Nc1cccc(Cl)c1Cl)c1ccccc1OCC(=O)N1CCOCC1,> 5000
18,Brc1ccccc1Cn1c(-c2cscn2)nc2ccccc21,> 3000
19,O=S(=O)(Nc1ccc(F)cc1)N1CCCCC1,319
20,O=C(CSc1cccc2cccnc12)N1CCOCC1,> 1400
21,Clc1cccc(Cl)c1Cn1c(-c2cscn2)nc2ccccc21,> 4000
22,FC(F)(F)c1cccc(Cn2c(-c3cscn3)nc3ccccc32)c1,> 3000

row,Compound,Kd [µM]
1,O=C(Cn1c(-c2cscn2)nc2ccccc21)Nc1ccccc1F,> 4000
2,O=C(Nc1ccc(OCC(=O)N2CCOCC2)cc1)c1ccccc1Cl,> 2500
3,Cc1ccc(OCC(=O)N2CCOCC2)c(C)c1,> 1000
4,O=S(=O)(Nc1cc(Cl)cc(Cl)c1)N1CCCCC1,155
5,Cc1ccc(-c2ccc(OCC(=O)N3CCOCC3)cc2)cc1,755
6,O=C(COc1ccc(Cl)cc1Cl)N1CCOCC1,> 1030
7,Cc1ccc(NS(=O)(=O)N2CCCCC2)c(C)c1,287
8,Cc1cc(OCC(=O)N2CCOCC2)ccc1C(C)C,187
9,CC1CN(C(=O)COc2ccccc2Cl)CC(C)O1 (configuration not stated),> 5000
10,O=C(CSc1ccc(Cl)cc1)N1CCOCC1,15
11,O=C(O)c1ccccc1SCC(=O)N1CCOCC1,> 3700
12,O=C(Nc1ccc(OCC(=O)N2CCOCC2)cc1)c1cccnc1,> 5000
13,CC(C)c1ccc(SCC(=O)O)cc1,> 4000
14,Cc1ccc(NS(=O)(=O)N2CCCCC2)cc1Cl,135
15,Cc1ccc(S(=O)(=O)CC(=O)N2CCOCC2)cc1,> 5000
16,c1ccc2c(c1)nc(-c1cscn1)n2CCCc1nnn[nH]1,> 1500
17,Cc1cc(OCC(=O)N2CCOCC2)cc(C(C)C)c1Cl,576
18,CC(C)c1ccc(CCC(=O)N2CCOCC2)cc1,2.3
19,Cc1cc(N)cc(C)c1OCC(=O)N1CCOCC1,> 2400
20,O=S(=O)(Nc1ccc(Br)cc1)N1CCCCC1,299
21,c1ccc2[nH]c(-c3cscn3)nc2c1 [THIABENDAZOLE],60
